# Screening data as filed in PubChem BioAssay.
# OX1R antag-1 – OX1R (HCRTR1) antagonists, primary screen, fluorescence, CHO/OX1R cells, Fluo-8 calcium, orexin A; Orexin/Hypocretin receptor type 1 (Homo sapiens), O43613; Fluo-8 calcium fluorescence; inhibition, % at 5 µM; 330,000 compounds, 0.43% hits; AID 434989, 2010;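 active means inhibition above its plate's threshold, mean inhibition of all tested compounds on the plate plus 3 SD, cut at about 37% in these data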
# TAAR1 ag – human TAAR1 agonists, primary screen, Fluo-8 calcium fluorescence, CHO RD-HGA16 cells | vehicle wells 0%, saturating PEA agonist 100% | activation, % at 3 µM | 360,000 compounds, 0.99% hits | AID 624467, 2012;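 active means activation above the mean activation of all test compounds in the run plus 3 SD, cut at about 38% in these data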
#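 Repeats: no replicates (n 1) | Material: CHO-derived RD-HGA16 cells with stable Gα16 and human TAAR1 | Technique: Kinetic Fluo-8 calcium fluorescence | Schedule: 17-24 h seeding, 75 min 37 °C dye, 30 min RT | Evaluation: % activation from peak over basal fluorescence ratio, DMSO-to-PEA scaled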
# TAAR1 antagonist – human TAAR1 antagonists, primary screen, Fluo-8 calcium fluorescence, CHO RD-HGA16 cells. antagonist. 360,000 compounds, 1.5% hits. Trace amine-associated receptor 1 (Homo sapiens), Q96RJ0. inhibition, % at 3 µM;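 active means inhibition above a per-plate cutoff, the mean inhibition of test compounds on that plate plus 3 SD, cut at about 49% in these data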
#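 Material: RD-HGA16 CHO cells with stable hTAAR1 and Gα16; Dosing: single nominal final test compound concentration of 3 µM; Schedule: seeding 17-24 h prior, 75-min 37 °C, 30-min RT dye loading; Detection: kinetic Fluo-8 calcium fluorescence measurement; Measure: % inhibition from peak post-agonist over basal fluorescence ratio; Benchmarks: vehicle and agonist controls.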
# OX1R antag-2 – antagonists of human orexin 1 receptor (OX1R). OX1R-expressing cells, FRET antagonist read-out. 330,000 compounds, 1.8% hits. inhibition, % at 6.6 µM. Orexin/Hypocretin receptor type 1 (Homo sapiens), O43613; in the data active means inhibition mostly above about 38%, no sharp cut-off; inactive means mostly below about 40%
# CHO parental Ca – ATP-evoked calcium signal inhibitors, parental CHO, primary screen, counter-screen for OX1R antagonist project, cell-based, fluorescence, Fluo-8 calcium dye; parental CHO-K1, ATP-induced calcium, Fluo-8 fluorescence; inhibition, % at 5.6 µM; 330,000 compounds, 0.63% hits; AID 463079, 2010;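 active means inhibition above that plate's mean sample inhibition plus 3 SD, cut at about 26% in these data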
#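 Material: Parental CHO cells | Reagent: ATP | Compound dosing: Single nominal dose of 5.6 µM per compound | Detection: Intracellular calcium via Fluo-8 no-wash fluorescent dye | Read-out: % inhibition of ATP-induced calcium mobilization | Benchmarks: Low control ATP plus DMSO, high control DMSO only | Replicates: Singlicate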
# GPR7 antag – GPR7 receptor antagonists, primary screen, cell-based, fluorescence, single concentration; inhibition, % at 4.4 µM; 290,000 compounds, 1.1% hits; Neuropeptides B/W receptor type 1 (Homo sapiens), P48145; GPR7-expressing cells, fluorescence antagonist assay; in the data active means inhibition above about 16%, passing the limit was not always enough;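 further: cells stimulated with the agonist NPW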
# Target sequence (P48145 whole entry, looked up): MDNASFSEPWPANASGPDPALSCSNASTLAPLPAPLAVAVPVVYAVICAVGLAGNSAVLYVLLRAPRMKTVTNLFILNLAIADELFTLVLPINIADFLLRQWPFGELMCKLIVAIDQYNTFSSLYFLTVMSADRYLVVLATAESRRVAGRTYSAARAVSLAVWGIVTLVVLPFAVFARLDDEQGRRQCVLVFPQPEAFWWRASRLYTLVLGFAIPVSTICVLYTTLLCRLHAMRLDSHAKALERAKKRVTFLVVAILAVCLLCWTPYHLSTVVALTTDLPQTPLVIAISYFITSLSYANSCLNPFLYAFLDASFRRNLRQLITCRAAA
# A number is an active result; 0 = inactive; - = no result given. A selection: hits, their analogues and other compounds. The true share with any hit is near 4.6%.
SMILES,OX1R antag-1,TAAR1 ag,TAAR1 antagonist,OX1R antag-2,CHO parental Ca,GPR7 antag
COc1ccc2[nH]cc(C(=O)NCCc3ccccc3)c(=O)c2c1,0,0,0,0,0,0
CCCCN1C(=O)c2ccc(C(=O)OCC(=O)N3CCN(c4ccccc4)CC3)cc2C1=O,0,0,0,0,0,-
Cc1ccc(C(=O)N/C(=C\c2ccc([N+](=O)[O-])cc2)C(=O)NCCc2ccccc2)cc1,0,43,0,0,0,0
C=CCn1c(=N)c(C(=O)NCCCOC)cc2c(=O)n3cccc(C)c3nc21,0,0,0,61.0,0,0
COc1ccc(NC(=O)c2sc(-c3ccccc3)nc2C)c(OC)c1,0,0,0,43.4,0,0
CCCCCCCCC(=O)NC(NC(=S)N1CCOCC1)C(Cl)(Cl)Cl (stereo unspecified),0,0,0,0,0,19.5
CCOC(=O)c1sc(NC(=O)c2ccco2)c(C#N)c1C,0,0,0,0,0,0
Cc1ccc2nc(SCC(=O)NC3CCCc4ccccc43)[nH]c2c1 (stereo unspecified),0,0,0,73.0,0,0
COC(=O)c1cc2c(c3c4cc(F)ccc4n(S(=O)(=O)c4ccccc4)c13)C(=O)N(Cc1ccccc1)C2,-,0,0,-,-,-
O=C1NC(=S)S/C1=C/c1ccc(Oc2cnccn2)cc1,0,0,0,0,0,0
COc1ccc2c(c1)c(C(C)=O)c(C)n2C,0,0,0,0,0,0
COc1ccc(C(c2nnnn2C2CCCC2)N2CCc3ccccc3C2)cc1OC (stereo unspecified),-,0,0,-,-,22
CC(=O)c1ccc(Cc2ccc(C(C)=O)s2)s1,-,0,0,-,-,-
CCn1c(SCC(=O)c2ccc3ccccc3c2)nnc1-c1ccco1,0,0,0,74,0,0
O=C(Nc1nc(-c2ccc(Cl)s2)cs1)c1ccncc1,0,0,0,44,0,0
O=C(Nc1cccc(S(=O)(=O)N2CCOCC2)c1)c1ccc2c(=O)n3c(nc2c1)CCCCC3,0,0,51,0,0,0
COc1ccc(C(=O)NNC(=O)CCC(=O)NNC(=O)c2ccc(OC)cc2)cc1,0,0,0,0,0,0
CN(CCOc1ccccc1)C(=O)c1cc(S(=O)(=O)N2CCOCC2)c(Cl)cc1Cl,-,0,0,-,-,-
CC(=O)c1ccc(OCc2cc(C(=O)NC(C)CCn3cccn3)no2)cc1 (stereo unspecified),0,0,0,0,0,0
O=C1N[C@@H](c2ccccc2)COC(=O)[C@@H](Cc2ccc(F)cc2)CC/C=C/C[C@@H]1CC(=O)N(CCO)Cc1ccccc1,0,0,0,0,0,-
O=C1CC(=O)Nc2cc(S(=O)(=O)N3CCN(c4ccc([N+](=O)[O-])cc4)CC3)ccc2N1,0,0,0,0,0,0
N#C/C(=N\Nc1ccc(Cl)c(Cl)c1)C(=O)C1CC1,0,0,0,50,0,0
COc1cccc(CNC(=O)[C@@H]2CCCN2C(=O)[C@@H]2CCCN2C(=O)c2cccs2)c1,-,0,0,-,-,-
CN(C)c1ccc(CC(=O)N2CCCCC2c2cc(C(=O)Nc3cccc4c3CCCC4)no2)cc1 (stereo unspecified),-,0,0,-,-,-
O=C(Oc1c(Cl)cc(Cl)c2cccnc12)c1ccco1,0,0,0,0,34,0
Cc1cccc(NS(=O)(=O)c2nnc(NC(=O)c3ccc(Cl)cc3)s2)c1,0,0,0,59,0,0
Cc1ccc(-c2noc(CCC(=O)NCCCN3CCN(c4cccc(Cl)c4)CC3)n2)cc1,51.9,0,0,0,0,19.0
NS(=O)(=O)c1cccc(NC(=O)c2cccs2)c1,0,0,0,0,0,0
O=C(Cn1cnc2cc([N+](=O)[O-])ccc2c1=O)Nc1ccc(Br)cc1,0,0,0,0,0,0
c1ccc(C[n+]2csc3ccccc32)cc1,0,0,0,0,29.1,0
